Test results taken from ChEMBL document CHEMBL1212780, “Anti-Clostridium difficile potential of tetramic acid derivatives from Pseudomonas aeruginosa quorum-sensing autoinducers” (Antimicrob Agents Chemother, 2010).
Active and inactive are the calls of the source. No cut-off for these calls is given here.

Experiments:
Clostridioides difficile [1] = experiment: Antibacterial activity against Clostridium difficile assessed as inhibition of bacterial viability at 3 to 50 uM after 24 hrs; format: functional, organism-based
Summary of the method: (§1)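 Cultured anaerobically for 24 h at 37°C in supplemented BHI broth with a range of compound concentrations. Survivors counted by plating 10-fold serial dilutions. Detection limit 2 log CFU/ml. Compared against bacteria grown without compound.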

Clostridioides difficile [2] = experiment: Antibacterial activity against Clostridium difficile assessed induction of bacteriolysis at 30 uM after 26 hrs; format: functional, organism-based
Summary of the method: (§2)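 Anaerobic cultures in supplemented BHI were incubated with compound (30 or 50 μM depending on compound) for 26 h at 37°C. OD600 was read at each time point to follow growth and lysis, compared with an untreated control.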

Clostridioides difficile [3] = experiment: Antibacterial activity against Clostridium difficile 2 assessed as inhibition of bacterial viability after 24 hrs; format: functional, organism-based
Summary of the method: (§3)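 Four clinical isolates from pseudomembranous colitis patients, grown anaerobically at 37°C in BHI broth with 1% yeast extract and 0.1% L-cysteine. Broth cultures exposed 24 h to a range of compound concentrations (autoinducers at 50 μM). Viable counts made by plating 10-fold serial dilutions on sheep-blood Mueller-Hinton agar; n = 3.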

Clostridioides difficile [4] = experiment: Antibacterial activity against Clostridium difficile 4 assessed as inhibition of bacterial viability after 24 hrs; format: functional, organism-based; summary of the method: as §3
Clostridioides difficile [5] = experiment: Antibacterial activity against Clostridium difficile assessed as induction of changes in cell surface structures by electron microscopy; format: functional, organism-based
Summary of the method: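 Postfixed 1 h in 1% OsO4, ethanol-dehydrated and Epon-embedded. Surface structure of treated cells compared with control cells.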

Clostridioides difficile [6] = experiment: Antibacterial activity against Clostridium difficile assessed induction of bacteriolysis at 50 uM after 26 hrs; format: functional, organism-based; summary of the method: as §2
Clostridioides difficile [7] = experiment: Antibacterial activity against Clostridium difficile assessed as induction of morphological changes at 50 uM after 30 mins by Gram staining; format: functional, organism-based
Summary of the method: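 Bacteria grown 24 h at 37°C, pelleted at 5,000 rpm for 5 min, then exposed to compound at 50 μM for the stated time. Gram-stained and examined by light microscopy, compared with untreated cells.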

Clostridioides difficile [8] = experiment: Induction of lipid membranes composition changes in Clostridium difficile by NMR spectroscopy; format: functional, organism-based
Clostridioides difficile [9] = experiment: Antibacterial activity against Clostridium difficile 1 assessed as inhibition of bacterial viability after 24 hrs; format: functional, organism-based; summary of the method: as §3
Clostridioides difficile [10] = experiment: Antibacterial activity against Clostridium difficile 3 assessed as inhibition of bacterial viability after 24 hrs; format: functional, organism-based; summary of the method: as §3
Clostridioides difficile [11] = experiment: Drug uptake in Clostridium difficile assessed as dansylated compound accumulation at cell surface by electron microscopy; format: ADME, organism-based
Summary of the method: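 Bacteria treated with dansyl-labelled compound, fixed in 0.5% glutaraldehyde/2% paraformaldehyde at 4°C for 1 h without osmium, and embedded in Unicryl. Ultrathin sections blocked in 1.5% BSA, then rabbit anti-dansyl (1:100, 2 h, room temperature) and 10-nm gold anti-rabbit IgG (1:20, 30 min). Nonimmune serum used as negative control.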

Clostridioides difficile [12] = experiment: Antibacterial activity against Clostridium difficile 1 assessed as inhibition of bacterial viability at 50 uM after 24 hrs; format: functional, organism-based
Summary of the method: (§4)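 C. difficile clinical isolates from pseudomembranous colitis patients, grown anaerobically at 37°C in BHI broth with 1% yeast extract and 0.1% L-cysteine. Cultured 24 h with compound, then viable counts taken by plating serial 10-fold dilutions on Mueller-Hinton agar with 5% sheep blood. n = 3. Detection limit 2 log CFU/ml.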

Clostridioides difficile [13] = experiment: Antibacterial activity against Clostridium difficile 2 assessed as inhibition of bacterial viability at 50 uM after 24 hrs; format: functional, organism-based; summary of the method: as §4
Clostridioides difficile [14] = experiment: Antibacterial activity against Clostridium difficile 4 assessed as inhibition of bacterial viability at 50 uM after 24 hrs; format: functional, organism-based; summary of the method: as §4
Clostridioides difficile [15] = experiment: Antibacterial activity against Clostridium difficile 3 assessed as inhibition of bacterial viability at 50 uM after 24 hrs; format: functional, organism-based; summary of the method: as §4
Clostridioides difficile [16] = experiment: Antibacterial activity against Clostridium difficile assessed as inhibition of bacterial viability at 10 uM after 24 hrs relative to untreated control; format: functional; summary of the method: as §1

`CCCCCCCCC/C(O)=C1\C(=O)CN(C)C1=O` was tested, and the inhibition (Clostridioides difficile [1]) was “Active” and the Activity (Clostridioides difficile [2]) was “Active”.
In the case of `CCCCCCCCC/C(O)=C1/C(=O)N[C@@H](CCO)C1=O`, the inhibition (Clostridioides difficile [3]) is reported as “Dose-dependent effect”, the inhibition (Clostridioides difficile [4]) is reported as “Dose-dependent effect” and the Activity (Clostridioides difficile [5]) is reported as “Active”. The Activity (Clostridioides difficile [6]) was “Active”, the Activity (Clostridioides difficile [7]) was “Active” and the Activity (Clostridioides difficile [8]) was “Active”. The inhibition (Clostridioides difficile [9]) was “Dose-dependent effect”, the inhibition (Clostridioides difficile [10]) was “Dose-dependent effect” and the Drug uptake (Clostridioides difficile [11]) was “Active”.
In the case of `CCCCCCCCC/C(OC)=C1/C(=O)N[C@@H](CCO)C1=O`, the inhibition (Clostridioides difficile [1]) is reported as “Active”.
`CCCCCCCCC/C(O)=C1/C(=O)N[C@@H](C)C1=O` was tested, and the inhibition (Clostridioides difficile [1]) was “Active”, the Activity (Clostridioides difficile [6]) was “Active” and the Drug uptake (Clostridioides difficile [11]) was “Active”.
In the case of `CCCC(=O)N[C@H]1CCOC1=O`, the inhibition (Clostridioides difficile [12]) is reported as “inactive”, the inhibition (Clostridioides difficile [13]) is reported as “inactive” and the inhibition (Clostridioides difficile [14]) is reported as “inactive”. For the same compound, the inhibition (Clostridioides difficile [15]) was “inactive”.
`CCCCCCCCC/C(O)=C1\C(=O)CNC1=O` was tested, and the inhibition (Clostridioides difficile [1]) was “Active”, the “fold change (FC)” value (Clostridioides difficile [16]) was 100000 and the Activity (Clostridioides difficile [2]) was “Active”.
For `CCC/C(O)=C1/C(=O)N[C@@H](CCO)C1=O`, the inhibition (Clostridioides difficile [1]) was “Active”.
In the case of `CCCCCCCCC/C(O)=C1/C(=O)N[C@H](CCO)C1=O`, the inhibition (Clostridioides difficile [1]) is reported as “Active”, the Activity (Clostridioides difficile [6]) is reported as “Active” and the Drug uptake (Clostridioides difficile [11]) is reported as “Active”.
`CCCCCCCCCC(=O)CC(=O)N[C@H]1CCOC1=O` was tested, and the Activity (Clostridioides difficile [5]) was “inactive”, the inhibition (Clostridioides difficile [12]) was “inactive” and the inhibition (Clostridioides difficile [13]) was “inactive”. For the same compound, the Activity (Clostridioides difficile [8]) was “inactive”, the inhibition (Clostridioides difficile [14]) was “inactive” and the inhibition (Clostridioides difficile [15]) was “inactive”.
